Source: PubChem BioAssay (several laboratories)
C8 TRAIL sens: sensitizes caspase-8 expressing cells to TRAIL; NB7+C8 cells + TRAIL, ATPlite viability luminescence; inhibition (viability loss, TRAIL sensitization), % at 10 µM; actives 1% (n = 360,000); AID 624354;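 active = compounds causing at least 50% loss of cell viability in the single-dose screen, relative to plate controls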
STAT1 inh: reduces IFN-gamma driven STAT1 reporter signal; actives 0.35% (n = 200,000); AID 920; inhibition, % at 5.5 µM; NIH 3T3 STAT1-luciferase reporter, luminescence;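 active = inhibition above a set limit, the mean inhibition across all tested compounds plus 3 SD, cut at about 34% in these data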;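 note: 0% = IFN-gamma with DMSO and 100% = IFN-gamma with 300 µM nifuroxazide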
HSP90 inh: blocks HSP90-mediated luciferase refolding in reticulocyte lysate. Rabbit reticulocyte lysate, luciferase refolding luminescence, 3 h. inhibition, % at 5.6 µM. actives 0.91% (n = 290,000). AID 1789;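 active = inhibition above the screen-wide mean plus 3 SD, computed separately per campaign, cut at about 16% in these data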;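 note: 0% = DMSO wells and 100% = 60 µM geldanamycin wells; inhibitors lower the luminescence because luciferase stays unfolded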
PPC-1+TRAIL kill: compounds killing PPC-1 cancer cells with TRAIL present (potentiator screen, no TRAIL-free arm) | PPC-1 cells + TRAIL, ATPLite viability luminescence | cell killing (% activity), % at 4 µM or 5 µM | actives 0.41% (n = 220,000);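 active = cell killing above 50% in the first pass at 4 µM, then a duplicate retest at 5 µM averaging 50% or more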;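 note: plate controls were cells with TRAIL plus DMSO for no effect and medium-only wells lacking cells for full effect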
STAT3 act: increases IL-6 driven STAT3 reporter signal; actives 0.91% (n = 190,000); U3A cells, IL-6 STAT3-luciferase reporter, luminescence; 100% = signal with IL-6 EC80 alone; AID 871; activation (% of control), % at 5.6 µM;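 active = activation above the screen-wide mean of compound activation plus 3 SD, cut at about 130% in these data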;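 note: 0% = background luminescence of wells with medium and substrate only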
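Test system: Human STAT1-deficient U3A cells with stable STAT3-luciferase reporter | Also added: Interleukin-6, 33 ng/mL | Timing: Compound pre-incubation 1 h before IL-6, then 6 h stimulation at 37 °C | Technique: Luciferase reporter luminescence | Read-out: Percent of IL-6-only median luminescence | Benchmarks: IL-6-only wells as 100% reference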
STAT3 inh: STAT3 signaling inhibition | U3A cells, IL-6 STAT3-luciferase reporter, luminescence; host cell line lacks STAT1 | actives 0.89% (n = 190,000) | inhibition, % at 5.5 µM;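 active = inhibition above the mean inhibition across all screened compounds plus 3 SD, cut at about 44% in these data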;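 note: 0% = DMSO only wells and 100% = 100 µM nifuroxazide control wells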
PPC-1 tox: PPC-1 cell cytotoxicity; shares compounds with PPC-1+TRAIL kill; PPC-1 viability, ATPlite luminescence, overnight; cytotoxicity, % at 5 µM; actives 50% (n = 1,200);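 active = reconfirmed compounds whose average cytotoxicity reaches 50% or more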;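 note: 0% = DMSO-treated cells and 100% = wells holding medium but no cells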
* marks the source's active call; other numbers are inactive results; / = no result given. The list is not random: actives were taken first. Their share in the collection is about 2.3%.

SMILES	C8 TRAIL sens	STAT1 inh	HSP90 inh	PPC-1+TRAIL kill	STAT3 act	STAT3 inh	PPC-1 tox
O=C(O)CNS(=O)(=O)Cc1ccccc1	-16	/	7	5	/	/	/
OC(CNc1ccnc2cc(Cl)ccc12)CNC1CCCCC1 (centres undefined)	8	/	/	/	/	/	/
O=C(Nc1cccc2c1C(=O)NC2=O)c1cccnc1Cl	-2	-9	0	21	79	29	/
CCN(CC)CCNC(=O)c1ccc2c(c1NCCO)C(=O)c1ccccc1C2=O	95*	/	9	33	/	/	27
CC(C)(C)c1ccc(NC(=O)CSc2nnc(-c3n[nH]c4ccccc34)o2)cc1	25	-1	1	10	93	11	/
COc1cccc2nc3c(C(=O)NCCN(C)C)cccc3cc12	8	/	/	/	/	/	/
O=C(O)c1ccc(NC(=O)c2cc3ccccc3o2)cc1	35	/	2	/	/	/	/
CCn1c(Cl)c(C=O)s/c1=N\S(=O)(=O)c1ccccc1	39	/	3	23	/	/	38
CC(=O)c1sc2c(c1OC(=O)c1ccc(Cl)cc1Cl)c(=O)n(-c1ccccc1)c(=S)n2-c1ccccc1	15	/	5	29	/	/	23
O=c1ccn(CCc2c[nH]c3ccccc23)c2c1CCCC2	-2	7	0	16	99	5	/
O=C(Cc1cccs1)NCc1ccco1	-5	-6	6	1	98	6	-5
Cc1csc(NC(=O)CSc2nc(C(C)C)nc3c2c(=O)n(C)c(=O)n3C)n1	27	17	0	/	97	12	/
Cc1ccc(OCc2nc3ccccc3[nH]2)cc1	30	-53	15	49	74	32	43
COc1ccccc1-c1cc(C(=O)N/N=C\c2cnn(C)c2C)c2ccccc2n1	-12	3	0	-10	95	4	/
COc1ccc(OCC(=O)N/N=C(\CCC(=O)O)c2cccs2)cc1	0	-2	1	14	92	10	10
Cc1ccc2nc(-c3sc4nc(C)ccc4c3N)[nH]c2c1	54*	-19	12	32	82	23	24
Cc1ccc2cn[nH]c2c1NC(=S)NC(=O)c1ccccc1	-12	-5	-1	9	92	16	/
O=C(Nc1nc2ccccc2[nH]1)c1ccc(Br)o1	44	-49	7	25	123	-27	24
CCOC(=O)c1ccccc1NC(=O)CSc1ccc(-c2cccnc2)nn1	-1	17	3	-1	101	4	-6
O=C1C2C3CCC(C3)C2C(=O)N1c1ccc(OS(=O)(=O)c2ccccc2)cc1 (centres undefined)	9	-44	1	7	104	0	/
O=C(N/N=C/c1cc(Br)cs1)c1ccc2c(c1)OCCO2	69*	/	0	58*	/	/	60*
Cc1ccc(C(=O)Nc2cnc3ccccc3c2)cc1	78*	91*	87*	70*	9	110*	67*
O=C(CCl)Nc1cc(SCC(O)CO)cc([N+](=O)[O-])c1 (centres undefined)	2	54*	4	48	20	98*	50*
Cc1ccc(CONC(=O)c2ccc(Cl)cc2)cc1	4	/	/	/	/	/	/
Cc1ccc(/C=N/Nc2ccc3ccccc3n2)o1	65*	73*	14	52*	30	90*	58*
Fc1ccc(NC(=S)Nc2cccc3cnccc23)cc1	-2	18	-6	4	131	-27	-3
O=C(c1nc2nc(-c3ccccc3)cc(C(F)(F)F)n2n1)N1CCCCC1	0	6	-2	-2	93	7	-10
